Reference: the EternaBench riboswitch data

Tested on: MS2 coat protein
Assay: apparent Kd, MS2 coat protein; higher = weaker binding; RNA-MaP array; FMN 200 µM where present
In short: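 Stalled E. coli RNA polymerase transcribed the designs on Illumina sequencing-chip clusters. SNAP-549-labelled MS2 coat protein was titrated from 0.7 or 1.5 nM, doubling to 3 µM, without and then with constant ligand, in 100 mM Tris-HCl pH 7.5, 80 mM KCl, 4 mM MgCl2, BSA, DTT, yeast tRNA and Tween-20. Per-cluster binding curves were fitted to green signal normalised to red-channel RNA signal and control-cluster median Fmax. The apparent Kd is the median of the filtered fits.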

[1] = designed as: ON switch for flavin mononucleotide, no ligand
[2] = ligand present: flavin mononucleotide, designed as: ON switch for flavin mononucleotide
[3] = designed as: OFF switch for flavin mononucleotide, no ligand
[4] = ligand present: flavin mononucleotide, designed as: OFF switch for flavin mononucleotide

Sequence | apparent Kd [1] | apparent Kd [2] | apparent Kd [3] | apparent Kd [4]
GUGGUCAGACAUGAGGAUCACCCAUGUGGAAUAAAUAACAGACAGGAUAUCCAAUAUAGGAUAUAGGAGAAGGGUCGAUUGGUG | 73.1 nM | 74.2 nM | – | –
GAGUUACAUGAGGAUCACCCAUGUUGUUGUGGAUAAGGAUAUAUGGUAGGAAGAGGAAUGAUAGAAGGUAUUAGGG | 46.2 nM | 40 nM | – | –
UGUGCUGAAGGAUAUGCGUAAUGGCCGUGAGGCCUAGAUCUACAUGAGGAUCACCCAUGUAGAAGGUCAGUACU | – | – | 17.4 nM | 18.9 nM
CACCGUUAACUAGGAUAUAGUACAUGAGGAUCACCCAUGUAAUAAAUGAGAAUUUCGGAUGUAUGCUAGAAGGAGUAAAUCGGC | – | – | 62.8 nM | 64.4 nM
UGUGCGUUGAUCUUCGAUCGGUGUACAUGAGGAUCACCCAUGUAGGAUAUUCUAAGACGCAGAUAGGAGAAGGACAUUGGUUUU | – | – | 22.9 nM | 64.1 nM
AAAGAGCGAGGAUAUACGUAUCGGUGCGGCCCGCCGAUGUGACAUGAGGAUCACCCAUGUAGAAGGCGCAGAAA | – | – | 26.2 nM | 33 nM
UGUUAGUAGACAGGAUAUUGAAUGUUAAGUAUUAACAUGAGGAUCACCCAUGUAUUUGAUUGGUACAAGAAGGGUCAUGUUUGU | 265 nM | 606 nM | – | –
UCCGUGGCAUCUCGCGCAUGUCCACAUGAGGAUCACCCAUGUCAGGAUAUACGGAAUGUCGUUCCGUAGAAGGGACAAGGGCUG | – | – | 178 nM | 69.7 nM
CAGUACUGAGGAUAUACAUGAGGAUCACCCAUGUGUCCUGGCUAGGAUACUAGCAAAGGUAGAAGGCAGUACUG | – | – | 16.6 nM | 125 nM
GUCAGCUCGUCAGGAUAUACAUGAUAGAUCGAUUAAUUAAUUAAUUUAACAUGAGGAUCACCCAUGUAGAAGGGACGAGCUGAU | – | – | 109 nM | 84.2 nM
AGAAAACAUGAGGAUCACCCAUGUGAGGAUAUCGAUGUCCAAGGAAGGGUGCGGGACUCGAGAAGGCACUUGGA | – | – | 72.4 nM | 58.8 nM
AUAGUUUUUGAGAAGGCAUUUCUUAAGUGAUCUUACUAGUACAUGAGGAUCACCCAUGUUUUGUAUGAGGAUAUCAGUAGGUUG | – | – | 33.9 nM | 31.7 nM
GCUGUCGCAUGAGGAUAUGGUCAGGUUUCCUGACCAGAAGGCAUGUCGAUAGACAUGAGGAUCACCCAUGUAGUAAAGACAGCA | 855 nM | 66.1 nM | – | –
GGGUUUGGAGGAUAUACAUGAGGAUCACCCAUGUAGGGCCCGGGUAUUCCCGGGCCCUGUAGAAGGCCGGGCCC | – | – | 14.1 nM | 16.5 nM
UAAAUUAACAAGAAGGCUAACAUGAGGAUCACCCAUGUUGUACAUGGAUAUAGAGGAUAUUGCUAUUAAUUAUUUAUCAUAAUU | – | – | 21.2 nM | 18.9 nM
GCUCGUGGACAGAAGGCGACAUGAGGAUCACCCAUGUUGGCUCGGGUAUGACCAAUCCGCAUGAUCGAGGAUAUGUCUGCGGGC | – | – | 419 nM | 19.2 nM
UAUGUAUUCGUAGGAUAUCCGUCGAGACCGUGUGGAGAAGGACGAACAUGAGGAUCACCCAUGUAUCAUGGUGUAGACAAUUUU | – | – | 47.4 nM | 186 nM
AAGAAGUGAGGAUAUGCAGUGGCCUGUAGACGCAAGCACUUGUAGAAGGCACAUGAGGAUCACCCAUGUUUAAA | – | – | 35 nM | 32.8 nM
CUAUGCGGAAUAGGAUAUUCAUUCAUGAGGAUAGAAGAAGGGUUACAUGAGGAUCACCCAUGUAUGCACAUGAGGAUCCCUUAG | – | – | 247 nM | 260 nM
UUUCCGCGAGGAUAUGCGGGUUGUGCUUUUCAUUUCUUAUAACAUGAGGAUCACCCAUGUAGAAGGUGCUUCUU | – | – | 151 nM | 144 nM
UGGAUCAUCGGAGGAUAUCAUGUAUAUACAUGAGGAUCACCCAUGUCGAUGGAGACAUCGGAGAUUGAGAAGGCCGAUGAUCCU | 910 nM | 30.5 nM | – | –
AUUAUUUUGUAGAAGGACGACUAUUAAUUUUUCGUAGGAUAUACUAUUUACAUGAGGAUCACCCAUGUUUAAAUGGAACAAUGU | – | – | 9.32 nM | 10.4 nM
AAGACAAAUGUAGGAUAUGCGUGGCGAAGCUAUGCAGAAGGACAUGAGGAUCACCCAUGUCUUAGCGUCUGCGUACAGAUGCUA | – | – | 16.7 nM | 20.9 nM
UUCUUGGCAGGAUAUGCUUUUUUAGACAUGAGGAUCACCCAUGUGUUUAUUUUUUUUUUUGCAGAAGGGCCUUAAU | – | – | 16.4 nM | 19.5 nM
UCGAAGAAGCAAGGAUAUCAAUAUUAGCAAAAUAUGACAUGAGGAUCACCCAUGUAAAUAUGGAGUGAGAAGGUGCAAUAAUUU | 274 nM | 149 nM | – | –
AGUUUCUCCGCAGGAUAUGUGCUCUUUAUCACAUGAGGAUCACCCAUGUCAGCCUACACGGCGAGACAGAAGGGUGGUGAUGCC | 88.6 nM | 81.2 nM | – | –
UUGAUUAUACAAGGAUAUCAAUUGUAAUUAAGACUUACAUGAGGAUCACCCAUGUUAAUAUUUUUUGAGAAGGUGUAUUUUCAG | 25.4 nM | 21.9 nM | – | –
GGCUGGCAGCUAGGAUAUGGGCGGUCACAUGAGGAUCACCCAUGUCAACAUCAAAACCAGAUUAACCAGAAGGAGCUGCGGAUU | 32.7 nM | 502 nM | – | –

Sequence | apparent Kd [1] | apparent Kd [2] | apparent Kd [3] | apparent Kd [4]
CAGAAGUCAGGAUAUGCUGCUCGUCACUUGCGUGAUGAGUAGCAGAAGGGACAUGAGGAUCACCCAUGUAAAGU | – | – | 55.6 nM | 121 nM
AAGAGUAGAGGAUAUACGAAAAAAGAGUCGAAAGACUCGGGACAUGAGGAUCACCCAUGUAGAAGGCUACUCAA | – | – | 25.4 nM | 120 nM
UUUUUGUGAGGAUAUCAGUAGUAAAUAAAUAAAAUUACUACUGAGAAGGCACAUGAGGAUCACCCAUGUUUUUU | – | – | 40.4 nM | 95.1 nM
AAUAAACAUGAGGAUCACCCAUGUCAGGAUAUCCUAAAUAAAAAAAUAUAAAGAAGAAGGAGAAGGGACUAAAA | – | – | 111 nM | 120 nM
GACAAACAUGAGGAUCACCCAUGUUCAAACGAACAAGGAUAUGUGUGGAAACCGUACUAUACAGAAGGUGUCUGUC | 36.5 nM | 37.7 nM | – | –
AACUGCUGCGUUGUGAUUUCUCCACAUGAGGAUCACCCAUGUCAGGAUAUCUUACCUAGCGGACAAGAGAAGGGACAUGACGGU | – | – | 348 nM | 129 nM
UUGGACGUCGUAGGAUAUGUAGGAUAUUCCUACAUGAGGAUCACCCAUGUUGACAUGGAAGAACGACAGAAGGACGAUGUCCAU | 130 nM | 7.46 nM | – | –
UAAUAAUUAUGAGGAUAUAUACAACAUGAGGAUCACCCAUGUACCCAUGUAGUAGAAGGCAUAUUUUUAUUUAAUAAUAUAAUU | 79.4 nM | 33.9 nM | – | –
UCUUAAUUGAUCCUAUUUACCAACAUGAGGAUCACCCAUGUGCAGGAUAUGCUAAAGAUAGAUAAGCAGAAGGGCAUUUACCGC | – | – | 213 nM | 484 nM
GUGGCACAUGAGGAUCACCCAUGUCAGGAUAUCGCGUGUUUUUUUUCGGCCGCGCGCGCGAGAAGGGACGUCUU | – | – | 27.1 nM | 29.8 nM
AAAAAACAUGAGGAUCACCCAUGUUAGGAUAUGCUAUGGAAAAUAAAAAAUAAACAUAGCAGAAGGAACAAAAA | – | – | 43.4 nM | 48.9 nM
UCAUGCAUAGCGAUAUGAUCGAGAGAUCAUGUCGCUAAAUUUAGAAGGACAUGAGGAUCACCCAUGUAGGAUAUGGGAGCAUGU | 535 nM | 63.2 nM | – | –
CUUGUACAUGAGGAUCACCCAUGUUAGGAUAUCUCGCCGUCGGCUUGCCGACGGUAUUAGAGAAGGGACUUGGG | – | – | 56 nM | 33 nM
CGCAUCUCUACAAUUCCUUCACAUGAGGAUCACCCAUGUAGGGAGGAUAUGCAAGCUUAUUGGCGGCAGAAGGCCCUGCAAUGG | – | – | 142 nM | 127 nM
UGCUACGGAGGAUAUACAUGAGGAUCACCCAUGUGAGAGAUUUGGCCGAGAGGCCAGUGUAGAAGGCCGUAGCU | – | – | 68.9 nM | 416 nM
GGGUACAUCGGAGGAUAUCAUGUAAAUACAUGAGGAUCACCCAUGUCGAUGGAGACAUCGGAGAUUGAGAAGGCCGUUGUACCG | 168 nM | 9.18 nM | – | –
CGCAAGUCAGGAUAUUCGACUGGUAAAUCUGUGGAUCAGUAGGAGAAGGGACAUGAGGAUCACCCAUGUUUGUU | – | – | 28.6 nM | 31.9 nM
GUCCACAUGAGGAUCACCCAUGUGAGAAGGUUGGUUUUGUUGAGGUAGUGGUUUGCCUUGGUGGUAGAGGAUAUUGAUGGGUUA | – | – | 7.7 nM | 7.33 nM
UACAUCAAUGAAGGAUAUCUAUAUCCAACAUGAGGAUCACCCAUGUUGAGGAUCACCCAUGUAAAGGAGAAGGUUAACAUAACU | 39.4 nM | 34 nM | – | –
AAGAAACAUGAGGAUCACCCAUGUGAGGAUAUGAGCAAGAAAAGAAAAGAAAGAAGAAUCAGAAGGCACAAAGG | – | – | 39.6 nM | 75.7 nM
CGAGUUUUUGAGAAGGCAUAUUAUAAUAGUGUCCAUGUUUACAUGAGGAUCACCCAUGUUUAGUAUGAGGAUAUCAGUAUGUCG | – | – | 8.01 nM | 11.1 nM
AUGGUUGUCGUAGGAUAUGUAGGAUAUUCCUACAUGAGGAUCACCCAUGUUCGCAUGGAAGAAGGACAGAAGGACGAUGACCAC | 1480 nM | 9.4 nM | – | –
CAAAGUGGAGGAUAUACAUGAGGAUCACCCAUGUAAGGACAAUAAAUAAGAAGAAGAAGUAGAAGGCCACUCAA | – | – | 31.1 nM | 41.6 nM
UUUAAUAAGUAGAAGGACGGAGAGUAUGAAGUCGUAGGAUAUACAUAAGACAUGAGGAUCACCCAUGUGUGUAUUUUGGGUAUG | – | – | 12.8 nM | 13.4 nM
UCGACCAGCGCCAGUCGAACAUGAGGAUCACCCAUGUACUCCAGAAGGCCGCCCAAGUACGGAGUGGAGGAUAUGGAAGUUCUC | 47.3 nM | 26.3 nM | – | –
AGAGAAUACUCAGGAUAUCUUAAUAGAAAGAAUAGAGAAGGGAGACAUGAGGAUCACCCAUGUGAAGUCUUGAGACUACAUGGU | – | – | 291 nM | 442 nM
GUCAGCUCGUCAGGAUAUACAUGAGGAUCACCCAUGUGAUCAAUAGCAGCUUCGGCUGCAUUAAUGUAGAAGGGACGAGCUGAU | – | – | 267 nM | 69.2 nM
